MrgX1 antagonist: antagonists of human MrgX1 receptor, primary screen, HEK293 cells, Fluo-4 calcium flux. B-score at 10 µM. 1.3% of 310,000 active. BAM8-22 antagonism; hits give low values. Mas-related G-protein coupled receptor member X1 (Homo sapiens), Q96LB2;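 active means calcium-response B-score plate-corrected more than 3 library SD below zero, starting fluorescence within 5 deviations, no agonist response on first addition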;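 further: peak minus trough fluorescence over baseline after final BAM8-22 challenge near maximal dose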
Target sequence (Q96LB2 whole entry, looked up): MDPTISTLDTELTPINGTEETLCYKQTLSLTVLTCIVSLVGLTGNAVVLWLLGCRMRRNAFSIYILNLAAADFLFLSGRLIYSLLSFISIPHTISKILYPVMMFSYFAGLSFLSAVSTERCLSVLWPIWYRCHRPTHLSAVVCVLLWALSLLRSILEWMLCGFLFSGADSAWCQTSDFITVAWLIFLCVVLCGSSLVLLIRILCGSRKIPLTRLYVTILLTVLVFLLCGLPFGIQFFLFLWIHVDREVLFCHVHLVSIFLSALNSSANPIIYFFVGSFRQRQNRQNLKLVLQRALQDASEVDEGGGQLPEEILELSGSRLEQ
RGS4 block: RGS4 inhibitors, primary screen, cell-based, HEK293 M3R inducible RGS4, calcium flux; Regulator of G-protein signaling 4 (Homo sapiens), P49798; Fluo-4 calcium flux; hits give high values; triggered by carbachol at its EC20; B-score at 10 µM; 0.45% of 310,000 active; AID 463165, 2010;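 active means B-score, a plate-corrected calcium signal, over three deviations above library mean, with baseline fluorescence within five deviations of library mean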;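 further: RGS4 expression induced by doxycycline in cells with stable M3 receptor; B-score is computed from the integrated fluorescence ratio over baseline after carbachol; higher B-score means a larger calcium signal and so more RGS4 inhibition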
Target sequence (P49798 whole entry, looked up): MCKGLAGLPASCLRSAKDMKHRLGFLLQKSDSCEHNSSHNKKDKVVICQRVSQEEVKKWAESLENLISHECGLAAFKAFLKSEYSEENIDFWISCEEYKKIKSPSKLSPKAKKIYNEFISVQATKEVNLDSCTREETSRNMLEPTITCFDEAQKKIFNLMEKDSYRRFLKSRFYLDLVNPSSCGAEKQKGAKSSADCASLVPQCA
MrgX1 agonist: agonists of human MrgX1 receptor, primary screen, HEK293 cells, Fluo-4 calcium flux | Fluo-4 calcium fluorescence, agonist mode; hits give high values | B-score at 10 µM | 0.44% of 310,000 active | AID 588627, 2011;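 active means calcium response B-score plate-corrected fluorescence ratio at least 3 library SD, with starting fluorescence B-score inside 5 SD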
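Material: HEK293 cells stably expressing human MrgX1 receptor | Quantity: 15,000 cells per well | Times: Cells plated overnight, dye loaded 0.5 h 37 °C, 0.5 h room temperature | Measured by: Kinetic Fluo-4 NW fluorescence of intracellular calcium | Control set: Positive and negative controls per plate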
RGS4 act: RGS4 potentiators or activators, primary screen, cell-based, HEK293 M3R inducible RGS4, calcium flux. carbachol calcium flux Fluo4; hits give low values. B-score at 10 µM. 0.92% of 310,000 active;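 active means B-score of the integrated calcium signal more than 4 SD below the library mean, with starting fluorescence not abnormally high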;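 further: negative B-score means reduced calcium response which marks RGS4 activation or potentiation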
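Material: Inducible-RGS4 HEK293 cells carrying M3 receptor; also added: carbachol at ECmax as muscarinic agonist stimulus; incubation: compound preincubation 20 min at room temperature before agonist; signal: Fluo4-AM (2 µM) calcium-flux fluorescence, kinetic read; measure: integrated calcium ratio converted to B score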
MrgX1 allo act: positive allosteric modulators of MrgX1, primary screen, HEK293 cells, Fluo-4 calcium flux | Mas-related G-protein coupled receptor member X1 (Homo sapiens), Q96LB2 | FDSS; hits give high values | B-score at 10 µM | 0.63% of 310,000 active;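 active means plate-corrected calcium response at least 3 library SD above typical, normal starting fluorescence, not activating the receptor alone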;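 further: compound read alongside a low EC10 to EC30 dose of BAM8-22 agonist; peak minus trough fluorescence over baseline measured at the second addition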
Numbers stand for hits. An excerpt weighted towards active compounds, which were near 3.5% of everything screened.

What do the screens show for `c1cc2c3c(cccc3c1)C(N1CCCCCC1)=N2`?
MrgX1 antagonist: inactive; RGS4 block: inactive; MrgX1 agonist: inactive; RGS4 act: -7.38; MrgX1 allo act: inactive

What do the screens show for `Cc1cc(Oc2nc3ccccn3c(=O)c2/C=C(\C#N)C(=O)NC2CCS(=O)(=O)C2)ccc1Cl` (stereo not given)?
MrgX1 antagonist: inactive; RGS4 block: inactive; MrgX1 agonist: inactive; RGS4 act: inactive; MrgX1 allo act: inactive

How did CCCNC(=O)c1ccc(CN2CCc3ccccc3C2)cc1 do in these assays?
MrgX1 antagonist: inactive; RGS4 block: inactive; MrgX1 agonist: inactive; RGS4 act: -7.1; MrgX1 allo act: inactive

Results for COc1cc(/C=C(/C(=O)O)c2ccc(-c3ccccc3)cc2)cc(OC)c1OC ?
MrgX1 antagonist: inactive; RGS4 block: inactive; MrgX1 agonist: inactive; RGS4 act: inactive; MrgX1 allo act: inactive

How did Cn1c(O)c(/C=N/NC(=O)c2cc3ccccc3cc2O)c2ccccc21 do in these assays?
MrgX1 antagonist: inactive; RGS4 block: inactive; MrgX1 agonist: 50; RGS4 act: -7.6; MrgX1 allo act: inactive

Results for CC(C)c1nc(SCC(=O)N2CC(=O)Nc3ccccc32)c2ccccc2n1 ?
MrgX1 antagonist: inactive; RGS4 block: inactive; MrgX1 agonist: inactive; RGS4 act: inactive; MrgX1 allo act: inactive

Results for CN(C)S(=O)(=O)c1cccc(COc2ncnc3c(Cl)cc(Cl)cc23)c1 ?
MrgX1 antagonist: inactive; RGS4 block: inactive; MrgX1 agonist: inactive; RGS4 act: inactive; MrgX1 allo act: inactive

What do the screens show for `Brc1ccc(-c2csc(Nc3nc(-c4ccc(Br)cc4)cs3)n2)cc1`?
MrgX1 antagonist: -4.5; RGS4 block: inactive; MrgX1 agonist: inactive; RGS4 act: inactive; MrgX1 allo act: inactive

What do the screens show for `NC(=O)N1c2ccccc2C=Cc2ccccc21`?
MrgX1 antagonist: inactive; RGS4 block: inactive; MrgX1 agonist: inactive; RGS4 act: inactive; MrgX1 allo act: inactive

How did O=C1/C(=C/c2ccccn2)SC(=S)N1NS(=O)(=O)c1ccccc1 do in these assays?
MrgX1 antagonist: -5.3; RGS4 block: inactive; MrgX1 agonist: inactive; RGS4 act: inactive; MrgX1 allo act: 8.9

Results for CCN(Cc1ccc(NC(C)=O)cc1)CC1CCCN(CCc2cccc(OC)c2)C1 (stereo not given) ?
MrgX1 antagonist: inactive; RGS4 block: inactive; MrgX1 agonist: inactive; RGS4 act: inactive; MrgX1 allo act: inactive

How did Cc1ccc(/C(O)=C2/C(=O)C(=O)N(c3ccccn3)C2c2ccc([N+](=O)[O-])cc2)cc1 (stereo not given) do in these assays?
MrgX1 antagonist: -4.82; RGS4 block: inactive; MrgX1 agonist: inactive; RGS4 act: inactive; MrgX1 allo act: inactive

What do the screens show for `O=C(Cc1cn(Cc2cccc(Cl)c2)c2ccccc12)N1CCCCCC1`?
MrgX1 antagonist: inactive; RGS4 block: inactive; MrgX1 agonist: inactive; RGS4 act: -7.2; MrgX1 allo act: inactive

Results for COc1ccc2c([N+](=O)[O-])c(Cl)[nH]c2c1 ?
MrgX1 antagonist: inactive; RGS4 block: inactive; MrgX1 agonist: inactive; RGS4 act: inactive; MrgX1 allo act: inactive

Results for COc1cccc(OCC(=O)NNC(=O)C(=O)Nc2cccc(C)c2)c1 ?
MrgX1 antagonist: inactive; RGS4 block: inactive; MrgX1 agonist: inactive; RGS4 act: inactive; MrgX1 allo act: inactive

Results for Cn1cnnc1SCCC(=O)Nc1ccccc1 ?
MrgX1 antagonist: inactive; RGS4 block: inactive; MrgX1 agonist: inactive; RGS4 act: inactive; MrgX1 allo act: inactive

What do the screens show for `Cc1c(CCOC(=O)CC23CC4CC(CC(C4)C2)C3)sc[n+]1CC(=O)c1ccc(Br)cc1`?
MrgX1 antagonist: inactive; RGS4 block: inactive; MrgX1 agonist: inactive; RGS4 act: -7.5; MrgX1 allo act: inactive

How did Cc1cccc(C)c1OCC(=O)Nc1ncn[nH]1 do in these assays?
MrgX1 antagonist: inactive; RGS4 block: inactive; MrgX1 agonist: inactive; RGS4 act: inactive; MrgX1 allo act: inactive

Results for O=C(/C=C/c1ccco1)NCC(=O)N/N=C/c1ccc(Cl)cc1 ?
MrgX1 antagonist: -5; RGS4 block: inactive; MrgX1 agonist: inactive; RGS4 act: inactive; MrgX1 allo act: inactive

How did O=C1NCC(c2ccccc2)C1C(=O)N/N=C\c1ccc(-c2ccc(Cl)c(Cl)c2)o1 (stereo not given) do in these assays?
MrgX1 antagonist: inactive; RGS4 block: 8.97; MrgX1 agonist: inactive; RGS4 act: inactive; MrgX1 allo act: inactive

Results for COc1ccccc1/C=C(/C(=O)OCC(=O)NCc1ccccc1)c1ccccc1 ?
MrgX1 antagonist: -5.5; RGS4 block: inactive; MrgX1 agonist: inactive; RGS4 act: inactive; MrgX1 allo act: inactive

How did CCNC(=S)N/N=C/c1ccc(OCc2ccc(C(=O)OC)cc2)cc1 do in these assays?
MrgX1 antagonist: -4.7; RGS4 block: inactive; MrgX1 agonist: inactive; RGS4 act: inactive; MrgX1 allo act: inactive

How did COc1ccc(OCC(=O)Nc2ccc(NC(=O)c3ccccc3Cl)c(OC)c2)cc1 do in these assays?
MrgX1 antagonist: inactive; RGS4 block: inactive; MrgX1 agonist: inactive; RGS4 act: inactive; MrgX1 allo act: inactive

What do the screens show for `Cc1cc(N2CCCC2)ccc1/C=C1\NC(=S)N(C)C1=O`?
MrgX1 antagonist: inactive; RGS4 block: inactive; MrgX1 agonist: 44; RGS4 act: inactive; MrgX1 allo act: inactive

What do the screens show for `O=C(CCc1ccccc1)Nc1cc2c3c(c1)CC(=O)N3CCC2`?
MrgX1 antagonist: inactive; RGS4 block: inactive; MrgX1 agonist: inactive; RGS4 act: inactive; MrgX1 allo act: inactive

What do the screens show for `CN(C)c1ccc(/C=C/c2cc[n+](C)cc2)cc1`?
MrgX1 antagonist: inactive; RGS4 block: inactive; MrgX1 agonist: 37; RGS4 act: inactive; MrgX1 allo act: inactive

What do the screens show for `O=C(c1ccco1)N(CCC(c1ccccc1)c1ccco1)Cc1ccccc1` (stereo not given)?
MrgX1 antagonist: inactive; RGS4 block: inactive; MrgX1 agonist: inactive; RGS4 act: inactive; MrgX1 allo act: inactive

How did C=CCc1ccc(OCC(O)CN2CCc3ccccc3C2)c(OC)c1 (stereo not given) do in these assays?
MrgX1 antagonist: inactive; RGS4 block: inactive; MrgX1 agonist: inactive; RGS4 act: inactive; MrgX1 allo act: inactive

Results for CN(C)C(=O)CSc1nc2ccc(C(=O)c3ccccc3)cc2[nH]1 ?
MrgX1 antagonist: inactive; RGS4 block: inactive; MrgX1 agonist: inactive; RGS4 act: inactive; MrgX1 allo act: inactive

How did O=C1Cc2ccccc2C(=O)N1CCc1ccccc1 do in these assays?
MrgX1 antagonist: -5.2; RGS4 block: inactive; MrgX1 agonist: inactive; RGS4 act: inactive; MrgX1 allo act: inactive

How did Cc1nn(Cc2ccc(Cl)cc2)c(C)c1NC(=O)CSc1n[nH]c(C)c1[N+](=O)[O-] do in these assays?
MrgX1 antagonist: -4.8; RGS4 block: inactive; MrgX1 agonist: inactive; RGS4 act: inactive; MrgX1 allo act: inactive
